Test results as given in ChEMBL document CHEMBL5329223, “Newly synthesized 6-substituted piperazine/phenyl-9-cyclopentyl containing purine nucleobase analogs act as potent anticancer agents and induce apoptosis via inhibiting Src in hepatocellular carcinoma cells” (RSC Med Chem, 2023).
pIC50: −log10 of the molar value. Active and inactive are the calls of the source. The rule behind the calls is not given here.

Experiments:
Huh-7 [1] = test: Cytotoxicity against human Huh-7 cells assessed as cell growth inhibition incubated for 72 hrs by SRB assay; type: functional, cell-based; conditions: Huh-7, 72 h
Procedure, shortened: (§1)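 Cells seeded at 1000–3000 per well, treated after 24 h with 2.5–40 μM (40, 20, 10, 5, 2.5 μM) for 72 h, in duplicate or triplicate; DMSO negative control. Fixed with 10% TCA 1 h at 4 °C, stained with 0.4% SRB in 1% acetic acid, dye solubilized in 10 mM TBS, A515 read; OD normalized to DMSO control, IC50 from growth-inhibition curves.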

HCT-116 = test: Cytotoxicity against human HCT-116 cells assessed as cell growth inhibition incubated for 72 hrs by SRB assay; type: functional, cell-based; conditions: for pIC50: HCT-116, 72 h; procedure, shortened: as §1
MCF7 = test: Cytotoxicity against human MCF7 cells assessed as cell growth inhibition incubated for 72 hrs by SRB assay; type: functional, cell-based; conditions: for pIC50: MCF7, 72 h; procedure, shortened: as §1
PLC = test: Cytotoxicity against human PLC cells assessed as cell growth inhibition incubated for 72 hrs by SRB assay; type: functional, cell-based; procedure, shortened: as §1
SNU-182 = test: Cytotoxicity against human SNU-182 cells assessed as cell growth inhibition incubated for 72 hrs by SRB assay; type: functional, cell-based; conditions: SNU-182, 72 h; procedure, shortened: as §1
[2] = Cytotoxicity against human FOCUS cells assessed as cell growth inhibition incubated for 72 hrs by SRB assay; type: functional, cell-based; procedure, shortened: as §1
HepG2 = test: Cytotoxicity against human HepG2 cells assessed as cell growth inhibition incubated for 72 hrs by SRB assay; type: functional, cell-based; conditions: HepG2, 72 h; procedure, shortened: as §1
SNU-423 = test: Cytotoxicity against human SNU-423 cells assessed as cell growth inhibition incubated for 72 hrs by SRB assay; type: functional, cell-based; conditions: SNU-423, 72 h; procedure, shortened: as §1
SNU-387 = test: Cytotoxicity against human SNU-387 cells assessed as cell growth inhibition incubated for 72 hrs by SRB assay; type: functional, cell-based; conditions: SNU-387, 72 h; procedure, shortened: as §1
Mahlavu [3] = test: Cytotoxicity against human Mahlavu cells assessed as cell growth inhibition incubated for 72 hrs by SRB assay; type: functional, cell-based; procedure, shortened: as §1
SNU-475 = test: Cytotoxicity against human SNU-475 cells assessed as cell growth inhibition incubated for 72 hrs by SRB assay; type: functional, cell-based; conditions: SNU-475, 72 h; procedure, shortened: as §1
SNU-398 = test: Cytotoxicity against human SNU-398 cells assessed as cell growth inhibition incubated for 72 hrs by SRB assay; type: functional, cell-based; conditions: SNU-398, 72 h; procedure, shortened: as §1
Hep 3B2 = test: Cytotoxicity against human Hep3B cells assessed as cell growth inhibition incubated for 72 hrs by SRB assay; type: functional, cell-based; procedure, shortened: as §1
SNU-449 = test: Cytotoxicity against human SNU-449 cells assessed as cell growth inhibition incubated for 72 hrs by SRB assay; type: functional, cell-based; conditions: SNU-449, 72 h; procedure, shortened: as §1
Mahlavu [4] = test: Upregulation of intracellular ATP level in human Mahlavu cells at 5 uM incubated for 72 hrs by Kinase Glo assay; type: functional, cell-based
Procedure, shortened: (§2)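 Huh7 and Mahlavu cells grown 24 h, then treated with 5 μM for 72 h. Lysates protein-normalized by Bradford; ATP read by Kinase-Glo Plus luminescence per kit protocol. Staurosporine positive control, DMSO negative control.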

Huh-7 [5] = test: Induction of cell cycle arrest in human Huh-7 cells assessed as increase in accumulation of cells at subG1 phase at 5 uM incubated for 72 hrs by PI staining based flow cytometry; type: functional
Procedure, shortened: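 Huh7 and Mahlavu cells serum-starved 24 h to synchronize, then given 5 μM or DMSO in fresh growth medium for 72 h. Trypsinized, fixed in ice-cold 70% ethanol at least 3 h at −20 °C, PI-stained with a cell cycle kit, analyzed by flow cytometry for SubG1.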

Huh-7 [6] = test: Cytotoxicity against human Huh-7 cells assessed as cell growth inhibition at 0.625 to 5 uM measured upto 72 hrs by RT-CES analysis; type: functional, cell-based; conditions: dose 0.625-5 µM
Procedure, shortened: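 Huh7 cells, 2000 per well, treated 24 h after seeding alongside DMSO control; cell index from impedance recorded every 30 min; plots for each concentration normalized to DMSO-treated cells.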

Huh-7 [7] = test: Induction of apoptosis in human Huh-7 cells assessed as increase in PARP-1 cleavage at 5 uM incubated for 72 hrs by Western blot analysis; type: functional, cell-based
Procedure, shortened: (§3)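 Huh7 cells (300 000 per dish) treated 24 h after seeding with 5 μM or DMSO for 72 h. Immunoblot for PARP-1, phospho-Src Tyr416, Src, Rb, phospho-Rb Ser807/811, Cdk2; calnexin and actin as loading controls.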

Huh-7 [8] = test: Upregulation of intracellular ATP level in human Huh-7 cells at 5 uM incubated for 72 hrs by Kinase Glo assay; type: functional, cell-based; procedure, shortened: as §2
Huh-7 [9] = test: Induction of morphological changes in human Huh-7 cells assessed as horseshoe-like condensed nuclei at 5 uM incubated for 72 hrs by Hoechst 33258 dye based microscopy; type: functional, cell-based
Procedure, shortened: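 Huh7 cells on coverslips (50 000 per well) given 5 μM or DMSO 24 h after seeding for 72 h; permeabilized with ice-cold methanol 10 min, Hoechst 33258 stain 5 min in the dark, imaged by fluorescence microscopy with 40× objective.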

[10] = molecular target: Proto-oncogene tyrosine-protein kinase Src (Homo sapiens) (UniProt P12931); test: Inhibition of Src activation in human Huh-7 cells assessed as decrease in phosphorylated Src level at 5 uM incubated for 72 hrs by Western blot analysis; type: cell-based; procedure, shortened: as §3
Proto-oncogene tyrosine-protein kinase Src (Homo sapiens), sequence (P12931 2-536 limits assumed): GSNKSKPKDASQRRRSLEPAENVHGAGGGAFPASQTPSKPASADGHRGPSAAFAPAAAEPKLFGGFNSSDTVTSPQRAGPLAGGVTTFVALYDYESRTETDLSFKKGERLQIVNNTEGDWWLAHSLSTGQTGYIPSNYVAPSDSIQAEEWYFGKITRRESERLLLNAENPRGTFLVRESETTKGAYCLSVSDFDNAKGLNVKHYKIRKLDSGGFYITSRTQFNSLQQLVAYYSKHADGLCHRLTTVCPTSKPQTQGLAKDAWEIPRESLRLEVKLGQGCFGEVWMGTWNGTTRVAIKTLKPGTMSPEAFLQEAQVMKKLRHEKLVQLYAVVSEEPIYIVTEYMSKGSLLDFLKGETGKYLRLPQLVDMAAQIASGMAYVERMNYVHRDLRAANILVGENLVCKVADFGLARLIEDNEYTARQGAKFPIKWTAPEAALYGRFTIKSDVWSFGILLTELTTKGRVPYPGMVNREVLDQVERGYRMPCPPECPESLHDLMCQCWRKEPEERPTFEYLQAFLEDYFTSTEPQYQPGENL

Row | SMILES | pIC50 (Huh-7 [1]) | pIC50 (HCT-116) | pIC50 (MCF7) | pIC50 (PLC) | pIC50 (SNU-182) | pIC50 [2] | pIC50 (HepG2) | pIC50 (SNU-423) | pIC50 (SNU-387) | pIC50 (Mahlavu [3]) | pIC50 (SNU-475) | pIC50 (SNU-398) | pIC50 (Hep 3B2) | pIC50 (SNU-449) | also measured
1 | FC(F)(F)c1ccc(-c2ncnc3c2ncn3C2CCCC2)cc1 | 4.53 | 5.22 | 4.69 | – | – | – | – | – | – | – | – | – | – | – | –
2 | c1ccc(-c2ncnc3c2ncn3C2CCCC2)cc1 | 4.89 | 4.86 | 4.80 | – | – | – | – | – | – | – | – | – | – | – | –
3 | Clc1ccc(N2CCN(c3ncnc4c3ncn4C3CCCC3)CC2)cc1Cl | 7.40 | 7.40 | 6.80 | 5.15 | 4.19 | 6.30 | 7.70 | 5.00 | 4.70 | 7.00 | 5.60 | 6.70 | 7.52 | > 7.00 | –
4 | O=S(=O)(c1ccc(C(F)(F)F)cc1)N1CCN(c2ncnc3c2ncn3C2CCCC2)CC1 | 4.91 | 4.49 | 4.90 | – | – | – | – | – | – | – | – | – | – | – | –
5 | Nc1nc(F)nc2c1ncn2[C@@H]1O[C@H](CO)[C@@H](O)[C@@H]1O [FLUDARABINE] | 4.61 | 5.08 | – | 4.38 | 4.43 | 4.86 | 4.77 | 4.49 | 4.47 | 4.85 | 4.38 | 6.70 | 4.56 | 4.60 | –
6 | Nc1nc(Cl)nc2c1ncn2[C@H]1C[C@H](O)[C@@H](CO)O1 [CLADRIBINE] | 6.22 | > 7.00 | – | 5.04 | 4.63 | > 7.00 | 6.40 | 5.17 | 5.15 | > 7.00 | 5.60 | > 7.00 | 7.00 | 4.43 | –
7 | Fc1ccc(N2CCN(c3ncnc4c3ncn4C3CCCC3)CC2)cc1 | 5.82 | 5.80 | 5.04 | 5.22 | 4.39 | 5.82 | 6.30 | 4.80 | 4.59 | 5.15 | 5.15 | 6.00 | 5.37 | 5.48 | Activity (Mahlavu [4]): inactive; Activity (Huh-7 [5]): Active; growth inhibition (GI) (Huh-7 [6]): Active; Activity (Huh-7 [7]): Active; Activity (Huh-7 [8]): inactive; Activity (Huh-7 [9]): Active
8 | Clc1ccc(N2CCN(c3ncnc4c3ncn4C3CCCC3)CC2)cc1 | 7.00 | 6.22 | 5.39 | 4.71 | 4.91 | 5.70 | 8.00 | 5.40 | 5.70 | 5.40 | 4.91 | 5.74 | 6.40 | 5.16 | Activity (Mahlavu [4]): inactive; Activity (Huh-7 [5]): Active; growth inhibition (GI) (Huh-7 [6]): Active; inhibition [10]: Active; Activity (Huh-7 [8]): inactive; Activity (Huh-7 [9]): Active
9 | O=S(=O)(c1ccccc1)N1CCN(c2ncnc3c2ncn3C2CCCC2)CC1 | 4.88 | 4.92 | 4.95 | – | – | – | – | – | – | – | – | – | – | – | –
10 | Clc1ccc(-c2ncnc3c2ncn3C2CCCC2)cc1 | 4.81 | – | – | – | – | – | – | – | – | – | – | – | – | – | growth inhibition (GI) (HCT-116): inactive; growth inhibition (GI) (MCF7): inactive
11 | Cc1ccc(S(=O)(=O)N2CCN(c3ncnc4c3ncn4C3CCCC3)CC2)cc1 | 4.31 | 3.71 | 3.77 | – | – | – | – | – | – | – | – | – | – | – | –
12 | CC(C)(C)c1ccc(-c2ncnc3c2ncn3C2CCCC2)cc1 | 5.20 | 5.18 | 4.90 | 5.47 | 4.91 | 5.70 | 5.57 | 5.40 | 5.70 | 5.40 | 4.91 | 5.74 | 5.17 | 5.16 | –
13 | O=S(=O)(c1ccc(F)cc1)N1CCN(c2ncnc3c2ncn3C2CCCC2)CC1 | 5.05 | 4.92 | 5.28 | 4.81 | 4.32 | 4.90 | 5.32 | 5.02 | 4.95 | 4.94 | 4.67 | 5.10 | 5.21 | 4.79 | –
